The term MIC denotes the least concentration at which growth counts as inhibited.

This is an account of results in ChEMBL document CHEMBL1155660, “Hyalodendrosides A and B, antifungal triterpenoid glycosides from a lignicolous hyphomycete, Hyalodendron species” (2000).

≈ marks a conversion by molar mass, not a printed value. Some results are limits rather than exact numbers.

What all share (assay type): functional
One assay has as its system Aspergillus fumigatus. In words: Antifungal activity against Aspergillus fumigatus MF5668 after 48 hrs. In a few lines:
(§1)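 Broth microdilution MIC in microtiter format. Organisms grown in Synthetic Complete defined medium. Log-phase cells adjusted by A600 to an initial inoculum absorbance of 0.0014. […] Growth inhibition scored at 24 and 48 h, with visual endpoints.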

In assay [1] the test system is Candida albicans. In words: Antifungal activity against Candida albicans MY1055 after 48 hrs in presence of 10% bovine serum albumin. The conditions noted are these: MY1055, 48 h. In a few lines:
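Microtiter broth dilution MIC in Synthetic Complete medium with 10% bovine serum albumin added. Log-phase inoculum set by A600 to an absorbance of 0.0014. Titration started at 256 µg/mL. Cells grown 48 h and endpoints read visually.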

The next assay concerns Cryptococcus neoformans. In words: Antifungal activity against Cryptococcus neoformans MY2062 after 48 hrs. In a few lines:
as §1

Assay [2] relates to Candida albicans. In words: Antifungal activity against Candida albicans MY1055 after 48 hrs. To be noted: MY1055, 48 h. In a few lines: as §1
The next assay concerns Saccharomyces cerevisiae. In words: Antifungal activity against Saccharomyces cerevisiae MY2214 after 48 hrs. In a few lines: as §1

With `CC(=O)O[C@@H]1C[C@]2(CO)[C@H]3CCC4=C5C(=O)C[C@@H](C(C)C)[C@@]5(C)CC[C@@]4(C)[C@]3(C)CC[C@H]2C(C)(C)[C@H]1O[C@@H]1O[C@H](CO)[C@@H](O)[C@H](O)[C@H]1O` [HYALODENDROSIDE B], the MIC against Aspergillus fumigatus is 64 µg/mL (≈ 94.6 µM); in the assay with Candida albicans [1], 128 µg/mL; in the assay on Cryptococcus neoformans it was 4 µg/mL (≈ 5.91 µM); in the assay on Candida albicans [2], 16 µg/mL (≈ 23.6 µM); with Saccharomyces cerevisiae, 32 µg/mL (≈ 47.3 µM).
In the same order, the values of `CC(=O)O[C@@H]1C[C@]2(CO)[C@H]3CCC4=C5C(=O)CC6[C@H](C)CO[C@@H](O)C56CC[C@@]4(C)[C@]3(C)CC[C@H]2C(C)(C)[C@H]1O[C@@H]1O[C@H](CO)[C@@H](O)[C@H](O)[C@H]1O` (stereo not given in full) [HYALODENDROSIDE A] are over 256 µg/mL, 128 µg/mL, over 256 µg/mL, 128 µg/mL (≈ 181 µM) and 128 µg/mL (≈ 181 µM).
With `C[C@@H]1[C@H](O)[C@@H](C)/C=C/C=C/C=C/C=C/C=C/C=C/C=C/[C@H](O[C@@H]2O[C@H](C)[C@@H](O)[C@H](N)[C@@H]2O)C[C@@H]2O[C@](O)(C[C@@H](O)C[C@@H](O)[C@H](O)CC[C@@H](O)C[C@@H](O)CC(=O)O[C@H]1C)C[C@H](O)[C@H]2C(=O)O` [AMPHOTERICIN B], the MIC in the assay on Aspergillus fumigatus amounted to 1 µg/mL (≈ 1.08 µM); with Candida albicans [1], 0.25 µg/mL; in the assay with Cryptococcus neoformans, 0.25 µg/mL (≈ 0.271 µM); in the assay on Candida albicans [2], 0.5 µg/mL (≈ 0.541 µM); with Saccharomyces cerevisiae, 0.25 µg/mL (≈ 0.271 µM).
